Measurements from different studies.
Each line is one published result; the experiments were not run side by side. pIC50: −log10 of the molar value.

| Structure (SMILES) | target or system | assay | test system | setting | endpoint | value |
| --- | --- | --- | --- | --- | --- | --- |
| CNS(=O)(=O)c1ccc(Nc2ncc(C(F)(F)F)c([C@H]3CC[C@@](C)(O)CC3)n2)c(C)c1 | MDCK |  | Caco-2 | 1 µM, 2 h, pH 7.4 | Papp A→B | 7.6 ×10⁻⁶ cm/s |
| CC(C)(C)OC(=O)N1CCC(Oc2ccc3c(=O)c4c(F)cc(Cl)cc4[nH]c3c2)CC1 |  | metabolic stability | mouse, liver microsomes | 1 µM, pH 7.4 | half-life | > 60 min |
| COc1ccc(N2CCN(CC(=O)Nc3ccc(C(=O)C=Cc4ccc(Cl)cc4Cl)cc3)CC2)cc1 | MCF-10A | cell growth or viability, MTT |  | 50 µM, 96 h | viability | 86% |
| Cc1cc(S(=O)(=O)NC2CC(N3CC[C@@H](OC4CN(c5cccc6c5n(C)c(=O)n6C5CCC(=O)NC5=O)C4)[C@H](F)C3)C2)ccc1Nc1ncc(C(F)(F)F)c(N2CCC[C@](C)(O)C2)n1 (stereo partly drawn) | MDCK |  | Caco-2 | 1 µM, 2 h, pH 7.4 | Papp A→B | 0.9 ×10⁻⁶ cm/s |
| CC(=O)N1N=C(c2ccc(NC(=O)CN3CCN(c4ccc(Cl)cc4)CC3)cc2)CC1c1ccc(C)cc1 (stereo not drawn) | MCF-10A | cell growth or viability, MTT |  | 50 µM, 96 h | viability | 89% |
| CCCCN(CCCC)CCCOc1ccc2c(=O)c3c([nH]c2c1)CCCC3 |  | metabolic stability | mouse, liver microsomes | 1 µM, pH 7.4 | half-life | 38.3 min |
| COc1ccc(N2CCN(CC(=O)Nc3ccc(C4=NN(C(C)=O)C(c5ccc(Cl)cc5Cl)C4)cc3)CC2)cc1 (stereo not drawn) | MCF-10A | cell growth or viability, MTT |  | 50 µM, 96 h | viability | 89% |
| CNS(=O)(=O)c1ccc(Nc2ncc(C(F)(F)F)c(N3CCC(C)(O)CC3)n2)c(C)c1 | MDCK |  | Caco-2 | 1 µM, 2 h, pH 7.4 | Papp A→B | 9 ×10⁻⁶ cm/s |
| O=C(O)COc1cccc(-c2nc(Nc3ccc4[nH]ncc4c3)c3ccccc3n2)c1 | Solute carrier family 22 member 6 (SLC22A6, Homo sapiens, UniProt Q4U2R8) | transporter uptake, inhibitor, radiometric |  |  | pIC50 | < 3.30 |
| COc1ccc(C2CC(c3ccc(NC(=O)CN4CCN(c5ccc(OC)cc5)CC4)cc3)=NN2C(C)=O)cc1 (stereo not drawn) | MCF-10A | cell growth or viability, MTT |  | 50 µM, 96 h | viability | 92% |
| Cc1ccc(-c2nn(-c3ccccc3)cc2C=Nc2c(N)nc(S)nc2O)cc1 | MCF-10A | cell growth or viability |  | 48 h | CC50 | > 20 µM |
| CCCN(CCC)CCOc1ccc2c(=O)c3c([nH]c2c1)CCCC3 |  | metabolic stability | mouse, liver microsomes | 1 µM, pH 7.4 | half-life | 26.9 min |
| CC(=O)N1N=C(c2ccc(NC(=O)CN3CCN(c4ccc(Cl)cc4)CC3)cc2)CC1c1ccco1 (stereo not drawn) | MCF-10A | cell growth or viability, MTT |  | 50 µM, 96 h | viability | 84% |
| C[C@H]1Oc2cc(cnc2N)-c2c(nn(C)c2C#N)CN(C)C(=O)c2ccc(F)cc21 |  |  | male Sprague-Dawley rat, brain | oral, 10 mg/kg, 1 h, single dose | concentration | 495 ng/g |
| Cc1cc(S(=O)(=O)N[C@H]2CC[C@H](CN3CCN(c4ccc(C5CCC(=O)NC5=O)c(Cl)c4)CC3)CC2)ccc1Nc1ncc(C(F)(F)F)c(N2CCC[C@](C)(O)C2)n1 (stereo partly drawn) | MDCK |  | Caco-2 | 1 µM, 2 h, pH 7.4 | Papp A→B | 1.3 ×10⁻⁶ cm/s |
| O=c1c2ccc(Oc3ccccc3OC(F)(F)F)cc2[nH]c2cc(Cl)cc(F)c12 |  | metabolic stability | mouse, liver microsomes | 1 µM, pH 7.4 | half-life | 43.4 min |
| COc1ccc(N2CCN(CC(=O)Nc3ccc(C(=O)C=Cc4ccco4)cc3)CC2)cc1 | MCF-10A | cell growth or viability, MTT |  | 50 µM, 96 h | viability | 82% |
| O=c1c2c([nH]c3ccc(Oc4ccc(OC(F)(F)F)cc4)cc13)CCCC2 |  | metabolic stability | mouse, liver microsomes | 1 µM, pH 7.4 | half-life | 35.5 min |
| Cc1cc(S(=O)(=O)N[C@]2(C)C[C@@H](N3CCN(CC4CCN(c5ccc6c(c5F)n(C)c(=O)n6C5CCC(=O)NC5=O)CC4)CC3)C2)ccc1Nc1ncc(C(F)(F)F)c(N2CCC[C@](C)(O)C2)n1 (stereo partly drawn) | MDCK |  | Caco-2 | 1 µM, 2 h, pH 7.4 | Papp A→B | 1.5 ×10⁻⁶ cm/s |
| O=c1c2ccc(Oc3ccc(OC(F)(F)F)cc3)cc2[nH]c2cc(Cl)c(F)cc12 |  | metabolic stability | mouse, liver microsomes | 1 µM, pH 7.4 | half-life | > 60 min |
| Nc1nc(S)nc(O)c1N=Cc1cn(-c2ccccc2)nc1-c1ccc(Cl)cc1 | MCF-10A | cell growth or viability |  | 48 h | CC50 | > 40 µM |
| COc1ccc(C2CC(c3ccc(NC(=O)CN4CCN(c5ccc(Cl)cc5)CC4)cc3)=NN2C(C)=O)cc1 (stereo not drawn) | MCF-10A | cell growth or viability, MTT |  | 50 µM, 96 h | viability | 86% |
| Cc1cc(S(=O)(=O)NC2CC(N3CCN(CC4CCN(c5cccc6c5n(C)c(=O)n6C5CCC(=O)NC5=O)CC4)CC3)C2)ccc1Nc1ncc(C(F)(F)F)c(N2CCC[C@](C)(O)C2)n1 (stereo partly drawn) | MDCK |  | Caco-2 | 1 µM, 2 h, pH 7.4 | Papp A→B | 1.2 ×10⁻⁶ cm/s |
| CCCN(CCC)CCNc1ccc2c(=O)c3c([nH]c2c1)CCCC3 |  | metabolic stability | mouse, liver microsomes | 1 µM, pH 7.4 | half-life | 16.9 min |
| CNS(=O)(=O)c1ccc(Nc2ncc(C(F)(F)F)c(N3CCC[C@](C)(O)C3)n2)c(C)c1 | MDCK |  | Caco-2 | 1 µM, 2 h, pH 7.4 | Papp A→B | 16 ×10⁻⁶ cm/s |
| O=c1c2ccc(OCc3cccc(C(F)(F)F)c3)cc2[nH]c2ccc(Cl)c(F)c12 |  | metabolic stability | mouse, liver microsomes | 1 µM, pH 7.4 | half-life | > 60 min |
| O=C(CN1CCN(c2ccc(Cl)cc2)CC1)Nc1ccc(C(=O)C=Cc2ccco2)cc1 | MCF-10A | cell growth or viability, MTT |  | 50 µM, 96 h | viability | 90% |
